Screen size: about 2,400 compounds; about 1,200 (50%) were called active.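 How the source made its calls: active means activation above the run cutoff, the mean activation over all tested wells plus 3 SD (cut at about 12% in these data); inactive means the rest.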 The set was probably picked from earlier hits. The list is a sample of the results.

A short description of the assay: nonselective calcium mobilization agonists, CHO-Ga16 cells, counter-screen for hTAAR1 agonist project, cell-based, fluorescence, CHO-Ga16 parental line (AID 651787). The note with it: Fluo-8 calcium fluorescence, at 3 µM, active compounds read high, normalized to maximal ATP response, DMSO zero. The essentials: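 System: Gα16-overexpressing parental CHO cells; Quantity: 750 cells/well; Signal: Fluo-8 calcium-dye fluorescence; Benchmarks: DMSO (0%) and EC100 ATP (100%); Evaluation: percent activation from max/basal fluorescence ratio; Schedule: Fluo-8 loading 75 min 37 °C, then 30 min room temperature; Dosing: 3 µM compound, single concentration.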
(A change in cytosolic calcium serves as a functional read-out for many receptors and channels.)
For `COc1ccc(Br)cc1CNCCc1cccc(Cl)c1`, the activation is 17.7% (active).

Regarding `c1ccc(CCNC2CCCCCC2)cc1`, the activation was 0.13% (inactive). In the case of `CCCCC(=O)N/N=C/c1c(O)n(CC)c(=S)n(CC)c1=O` it was 90.1% (active); in that of `CC(Cc1ccccc1)NC=O` (centres undefined), 6.88% (inactive); in that of `O=C1NC(=O)N(Cc2ccco2)C(=O)/C1=C\c1ccc(-c2ccc(F)cc2)o1`, 21.1% (active). Turning to `NCC(O)c1ccc(O)cc1` (centres undefined), the activation was 1.74% (inactive). In the case of `Cc1cccc(N2C(=O)NC(=O)/C(=C\c3cnn(-c4ccccc4)c3)C2=O)c1`, the activation is 25.1% (active).

With `Clc1ccc2nc3c(c(-c4ccccc4)c2c1)CNCC3`, the activation was 3.65% (inactive). As to `CCC(=NCCc1ccccc1)c1c(O)n(C2CCCCC2)c(=O)[nH]c1=O`, the activation was 4.36% (inactive).
